Measurements taken from ChEMBL document CHEMBL4387703, “Lead optimization and biological evaluation of fragment-based cN-II inhibitors” (Eur J Med Chem, 2019).
Active and inactive are the calls of the source. No cut-off for these calls is given here.

Molecular target: T1, 5'-nucleotidase (Rattus norvegicus) (UniProt P21588)
T1 sequence (whole entry): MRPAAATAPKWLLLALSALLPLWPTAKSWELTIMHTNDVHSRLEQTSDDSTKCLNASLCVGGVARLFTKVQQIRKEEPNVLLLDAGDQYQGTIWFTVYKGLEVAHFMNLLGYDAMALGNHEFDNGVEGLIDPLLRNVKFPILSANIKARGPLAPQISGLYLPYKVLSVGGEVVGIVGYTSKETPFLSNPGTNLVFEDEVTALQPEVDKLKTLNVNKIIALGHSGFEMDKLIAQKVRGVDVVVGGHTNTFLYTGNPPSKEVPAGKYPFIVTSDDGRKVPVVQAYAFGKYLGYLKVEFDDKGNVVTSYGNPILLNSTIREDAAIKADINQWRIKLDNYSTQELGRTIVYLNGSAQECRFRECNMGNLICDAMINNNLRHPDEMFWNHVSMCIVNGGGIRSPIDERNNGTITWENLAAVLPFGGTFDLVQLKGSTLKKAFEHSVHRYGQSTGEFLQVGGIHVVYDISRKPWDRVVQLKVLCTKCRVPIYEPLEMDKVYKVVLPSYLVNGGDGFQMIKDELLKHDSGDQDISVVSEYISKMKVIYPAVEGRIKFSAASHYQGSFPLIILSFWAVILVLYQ
Test: Inhibition of purified rat liver 5'-nucleotidase using IMP as substrate assessed as reduction in substrate dephosphorylation at 2 to 6 mM

Row | inhibition [%] | Compound
1 | 50 | CC(C)CSC[C@H]1O[C@@H](n2cnc3c(N)ncnc32)[C@H](O)[C@@H]1O

Molecular target: 5'-nucleotidase (Homo sapiens) (UniProt P21589)
Test: Inhibition of recombinant cN-II (unknown origin) assessed as reduction in inorganic phosphate production at 200 uM pre-incubated for 10 mins followed by addition of IMP as substrate and measured after 5 mins by malachite green based assay relative to control
In short: (§1)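 Purified recombinant cN-II (0.1 μM final) in 50 mM imidazole pH 6.5, 500 mM NaCl and 10 mM MgCl2 was preincubated on ice with compound for 10 min. IMP (50 μM, equimolar Mg) was then added for 5 min at 37 °C.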

Sequence of 5'-nucleotidase (Homo sapiens) (P21589 whole entry): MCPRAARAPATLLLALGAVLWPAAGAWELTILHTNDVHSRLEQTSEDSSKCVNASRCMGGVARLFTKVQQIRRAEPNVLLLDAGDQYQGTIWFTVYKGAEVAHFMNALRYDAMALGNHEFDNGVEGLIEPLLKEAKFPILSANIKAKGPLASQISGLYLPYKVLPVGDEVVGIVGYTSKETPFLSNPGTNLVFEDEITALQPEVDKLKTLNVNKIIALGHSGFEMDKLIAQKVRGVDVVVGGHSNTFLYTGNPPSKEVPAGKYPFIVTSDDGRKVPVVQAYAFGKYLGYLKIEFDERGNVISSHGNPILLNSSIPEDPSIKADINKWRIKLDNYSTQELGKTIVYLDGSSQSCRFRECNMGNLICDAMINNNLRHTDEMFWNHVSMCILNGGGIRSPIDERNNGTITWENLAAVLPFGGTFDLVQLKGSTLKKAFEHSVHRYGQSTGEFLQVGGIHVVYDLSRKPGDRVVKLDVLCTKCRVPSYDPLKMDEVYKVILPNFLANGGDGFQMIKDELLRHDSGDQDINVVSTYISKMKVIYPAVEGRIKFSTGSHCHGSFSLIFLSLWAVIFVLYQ

Row | Compound | inhibition [%]
2 | O=C(Nc1ncnc2[nH]cnc12)c1ccccc1-c1ccc(-c2nn[nH]n2)cc1 | 30
3 | CCOC(=O)Cn1cnc2c(NC(=O)c3ccc(-c4ccccc4-c4nn[nH]n4)cc3)ncnc21 | 27
4 | O=C(Nc1ncnc2[nH]cnc12)c1cccc(-c2ccc(-c3nn[nH]n3)cc2)c1 | 60
5 | O=C(Nc1ncnc2[nH]cnc12)c1cccc(-c2ccccc2-c2nn[nH]n2)c1 | 27
6 | CCOC(=O)Cn1cnc2c(N)ncnc21 | 3
7 | CCOP(=O)(O)Cn1cnc(-c2cccc(-c3cccc(C(=O)Nc4ncnc5nc[nH]c45)c3)c2)c1 | 75
8 | CCOP(=O)(O)Cn1cnc(-c2cccc(-c3cccc(C(=O)Nc4ncnc5ncn(COCc6ccccc6)c45)c3)c2)c1 | 60
9 | O=C(Nc1ncnc2[nH]cnc12)c1ccc(-c2ccccc2-c2nn[nH]n2)cc1 | 10

Further lines, results first:

Row | inhibition [%] | Compound
10 | 52 | O=C(Nc1ncnc2ncn(Cc3ccccc3)c12)c1cccc(-c2ccccc2)c1
11 | 62 | CC(=O)OCCn1cnc2c(NC(=O)c3cccc(-c4ccccc4)c3)ncnc21
12 | 47 | CCOP(=O)(Cn1cnc2c(NC(=O)c3cccc(-c4ccccc4)c3)ncnc21)OCC
13 | 49 | O=C(Nc1ncnc2nc[nH]c12)c1cccc(-c2cccc(-c3cn(CP(=O)(O)O)cn3)c2)c1
14 | 50 | O=C(Nc1ncnc2ncn(COCc3ccccc3)c12)c1cccc(-c2ccccc2)c1
15 | 50 | O=C(Nc1ncnc2[nH]cnc12)c1cccc(-c2cccc(-c3nn[nH]n3)c2)c1
16 | 46 | O=C(Nc1ncnc2c1ncn2CCO)c1cccc(-c2ccccc2)c1
17 | 62 | O=C(O)Cn1cnc2c(NC(=O)c3cccc(-c4ccccc4)c3)ncnc21
18 | 57 | O=C(Nc1ncnc2c1ncn2Cc1ccccc1)c1cccc(-c2ccccc2)c1
19 | 34 | O=C(Nc1ncnc2c1ncn2COCc1ccccc1)c1cccc(-c2ccccc2)c1
20 | 68 | O=C(Nc1ncnc2[nH]cnc12)c1cccc(-c2ccccc2)c1
21 | 60 | CCOC(=O)Cn1cnc2c(NC(=O)c3cccc(-c4ccccc4)c3)ncnc21

Molecular target: T1, 5'-nucleotidase (Rattus norvegicus)
Test: Inhibition of purified rat liver 5'-nucleotidase using IMP as substrate assessed as reduction in substrate dephosphorylation at 7 to 10 mM

Row | inhibition [%] | Compound
22 | 50 | CC(C)CSC[C@H]1O[C@@H](n2cnc3c(=O)[nH]cnc32)[C@H](O)[C@@H]1O

Molecular target: 5'-nucleotidase (Homo sapiens) (UniProt P21589)
Test: Inhibition of recombinant cN-II (unknown origin) assessed as reduction in inorganic phosphate production at 1 mM pre-incubated for 10 mins followed by addition of IMP as substrate and measured after 5 mins by malachite green based assay relative to control
In short: as §1

Row | inhibition | Compound
23 | inactive | Nc1ncnc2ncn(COCc3ccccc3)c12
24 | 26% | Nc1ncnc2ncn(Cc3ccccc3)c12
25 | 23% | Nc1ncnc2c1ncn2Cc1ccccc1
26 | inactive | CC(=O)OCCn1cnc2c(N)ncnc21
27 | 13% | Nc1ncnc2c1ncn2COCc1ccccc1

Row | Compound | inhibition
28 | CCOP(=O)(Cn1cnc2c(N)ncnc21)OCC | inactive
